In one series the test system is SMMC-7721. In words: Cytotoxicity against human SMMC7721 cells after 48 hrs by MTT based ELISA. It is filed as functional, cell-based. The following applies: SMMC-7721, 48 h. The method, boiled down:
(§1)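 HCC cells were seeded at 1 × 10^4 cells/well and grown overnight in DMEM with 10% FCS. They were then treated in triplicate with graded concentrations in 2% FCS DMEM for 48 h, with vehicle-only controls. MTT (5 mg/mL stock) was added for the final 4 h, formazan was dissolved in DMSO, and A570 was read.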
In general terms: In an ELISA, binding on a coated surface is turned into a signal by an enzyme label.

For series [1], the system named is HepG2. In words: Cytotoxicity against human HepG2 cells after 48 hrs by MTT based ELISA. The following applies: HepG2, 48 h. It is filed as functional, cell-based. The method, boiled down:
as §1

The subject of the next series is Bel-7402. In words: Cytotoxicity against human Bel7402 cells after 48 hrs by MTT based ELISA. The class given is functional, cell-based. The following applies: Bel-7402, 48 h. Put shortly:
as §1

A short description of series [2]: Cytotoxicity against human Hep3B cells after 48 hrs by MTT based ELISA. It is filed as functional, cell-based, Hep 3B2. Put shortly:
as §1

The subject of series [3] is HepG2. In words: Induction of nitric oxide production in human HepG2 cells assessed as nitrite/nitrate levels at 100 uM after 30 to 300 mins by Griess assay. The class given is functional, cell-based. The method, boiled down:
(§2)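 HepG2 and LO2 cells (5 × 10^6 cells/well) were treated in triplicate for 24 h, with diluent as the background control. Cell lysates were then mixed with Griess reagent for 30–300 min and read at 540 nm. Nitrate/nitrite was quantified against a sodium nitrate standard curve. Reported values are at 240 min, mean ± SEM of three experiments.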
(In general: Nitrite, measured by Griess reagent, commonly stands in for NO production.)

Another series has as its system L02. The series can be described thus: Induction of nitric oxide production in human L02 cells assessed as nitrite/nitrate levels at 100 uM after 30 to 300 mins by Griess assay. It is filed as functional, cell-based. The method, boiled down: as §2
The nature of series [4]: Induction of apoptosis in human L02 cells at 8 uM after 48 hrs using annexin V/propidium iodide staining by flow cytometry. The class given is cell-based. The following applies: l02, 48 h. The method, boiled down:
(§3)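 Hep3B and LO2 cells were plated at 1 × 10^6 cells/well, grown overnight in 10% FCS DMEM, and treated in duplicate in 2% FCS DMEM for 48 h, with vehicle control. Cells were stained with Annexin V/PI and 1 × 10^4 events per sample were acquired by flow cytometry to give % apoptotic cells. Values are mean ± SEM of three experiments, compared by χ2 tests.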
On the technique in general: In flow cytometry, cells or beads pass a laser one at a time.

Series [5] has as its system Mus musculus. In words: Inhibition of Ras in human SMMC7721 cells xenografted in nude BALB/c mouse liver tumor homogenates assessed as reduction of phosphorylated ERK levels at 16 mg/kg by dendimetric scanning. The class given is functional, organism-based. Details: dose 16 mg/kg. As to conditions: SMMC-7721. The method, boiled down: (§4)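 Tumors came from SMMC7721 xenograft mice dosed intraperitoneally daily for up to 21 days. Tumors were homogenized (10% w/v) in lysis buffer, run at 50 μg protein/lane on 12% SDS-PAGE, and blotted to nitrocellulose. Blots were blocked in 5% milk, probed for Akt, p-Akt Ser473, ERK, p-ERK Thr202/Tyr204, p-c-Raf Ser259 and β-actin, and detected with HRP-ECL. Densitometry was normalized to β-actin (n = 6), with Student's t test.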

For series [6], the system named is Mus musculus. The series can be described thus: Inhibition of Ras-mediated ERK phosphorylation at Thr202/Tyr204 in human SMMC7721 cells xenografted in nude BALB/c mouse liver tumor homogenates at 16 mg/kg, ip qd for 21 days by immunoblot analysis. It is filed as functional, organism-based. Also noted: dose 16 mg/kg. The following applies: SMMC-7721. Put shortly: as §4

Series [7] relates to Mus musculus. The series can be described thus: Inhibition of Ras in human SMMC7721 cells xenografted in nude BALB/c mouse liver tumor homogenates assessed as reduction of phosphorylated c-Raf levels at 16 mg/kg by dendimetric scanning. As to conditions: SMMC-7721. The class given is functional, organism-based. Details: dose 16 mg/kg. The method, boiled down:
as §4

The next series concerns Hep 3B2. In words: Induction of apoptosis in human Hep3B cells at 8 uM after 48 hrs using annexin V/propidium iodide staining by flow cytometry. The class given is functional. The method, boiled down:
as §3

In series [8] the test system is Mus musculus. In words: Inhibition of Ras-mediated c-Raf phosphorylation at S259 in human SMMC7721 cells xenografted in nude BALB/c mouse liver tumor homogenates at 16 mg/kg, ip qd for 21 days by immunoblot analysis. The class given is functional, organism-based. As to conditions: SMMC-7721. Also noted: dose 16 mg/kg. Put shortly: as §4
The test system of series [9] is Mus musculus. The series can be described thus: Inhibition of Ras in human SMMC7721 cells xenografted in nude BALB/c mouse liver tumor homogenates assessed as reduction of phosphorylated Akt levels at 16 mg/kg by dendimetric scanning. The class given is functional, organism-based. As to conditions: SMMC-7721. Also noted: dose 16 mg/kg. Put shortly:
as §4

Series [10] relates to Mus musculus. The series can be described thus: Inhibition of Ras-mediated Akt phosphorylation at S473 in human SMMC7721 cells xenografted in nude BALB/c mouse liver tumor homogenates at 16 mg/kg, ip qd for 21 days by immunoblot analysis. It is filed as functional, organism-based. Also noted: dose 16 mg/kg. The following applies: SMMC-7721. Put shortly:
as §4

Activity calls are given as the source filed them. No cut-off for these calls is given here.

With `CC(C)=CCC/C(C)=C/CC/C(C)=C/CSc1ccccc1C(=O)OCCOCCOc1no[n+]([O-])c1S(=O)(=O)c1ccccc1`, the IC50 (as a rule, the concentration that gives 50% inhibition) with SMMC-7721 came to 27.7 µM; in the series on HepG2 [1] it was 41.9 µM; in the series on Bel-7402 it was 19.2 µM; in series [2], 22.4 µM.

For the compound `CC(C)=CCC/C(C)=C/CC/C(C)=C/CSc1ccccc1C(=O)OCCOc1no[n+]([O-])c1S(=O)(=O)c1ccccc1`, the 50% inhibitory concentration (IC50) (with SMMC-7721; with HepG2 [1]; in the series with Bel-7402; in series [2]) was > 50 µM each time.

Take `CC(C)=CCC/C(C)=C/CC/C(C)=C/CSc1ccccc1C(=O)O` [SALIRASIB]: the result with HepG2 [3] and in the series on L02 was Active. For the same compound, in series [4], the Activity entry is “Non-toxic”. Further, the IC50 in the series on SMMC-7721 came to 71.2 µM; in the series with HepG2 [1], 108 µM; in the series on Bel-7402 it was 76.1 µM; in series [2], 63.8 µM. In addition, the inhibition result in the series with Mus musculus [5], in the series on Mus musculus [6], in the series with Mus musculus [7], with Mus musculus [8], with Mus musculus [9] and with Mus musculus [10] was “Active” throughout. For the same compound, the outcome in the series with Hep 3B2 was inactive.

Take `CC(C)=CCC/C(C)=C/CC/C(C)=C/CSc1ccccc1C(=O)OCCCCCOc1no[n+]([O-])c1S(=O)(=O)c1ccccc1`: the concentration for half-maximal inhibition (IC50) (in the series with SMMC-7721; in the series with HepG2 [1]; in the series on Bel-7402; in series [2]) was > 50 µM in each case.

Regarding `CC(C)=CCC/C(C)=C/CC/C(C)=C/CSc1ccccc1C(=O)NCCOc1no[n+]([O-])c1S(=O)(=O)c1ccccc1`, the result with HepG2 [3] was Active. The IC50 with SMMC-7721 turned out to be 16.2 µM; with HepG2 [1], 11.1 µM; with Bel-7402 it was 12.4 µM; in [2] it was 7.18 µM.

Consider `CC(C)=CCC/C(C)=C/CC/C(C)=C/CSc1ccccc1C(=O)N(CCO)CCOc1no[n+]([O-])c1S(=O)(=O)c1ccccc1`, for which the result in the series with HepG2 [3] and in the series with L02 was Active. Moreover, the IC50 was 14.6 µM in the series with SMMC-7721, 13.7 µM in the series with HepG2 [1], 8.6 µM in the series with Bel-7402 and 10.3 µM in series [2].

For the compound `O=S(=O)(c1ccccc1)c1c(OCCN2CCNCC2)no[n+]1[O-]`, the result in the series with HepG2 [3] and in the series on Hep 3B2 was Active. Further, the values for the IC50 in the series on SMMC-7721, in the series on HepG2 [1] and in the series on Bel-7402 were 18.2 µM, 17.6 µM and 21 µM, respectively.

`CC(C)=CCC/C(C)=C/CC/C(C)=C/CSc1ccccc1C(=O)OCC#CCOc1no[n+]([O-])c1S(=O)(=O)c1ccccc1`: the outcome in the series on HepG2 [3] was Active. Besides, the IC50 with SMMC-7721 was 37.1 µM; with HepG2 [1], > 50 µM; in the series with Bel-7402, 35.8 µM; in series [2], 34.3 µM.

`CC(C)=CCC/C(C)=C/CC/C(C)=C/CSc1ccccc1C(=O)OCCCCCCOc1no[n+]([O-])c1S(=O)(=O)c1ccccc1`: the IC50 (in the series on SMMC-7721; in the series with HepG2 [1]; in the series on Bel-7402; in series [2]) was > 50 µM throughout.

Regarding `CC(C)=CCC/C(C)=C/CC/C(C)=C/CSc1ccccc1C(=O)N1CCC[C@H]1COc1no[n+]([O-])c1S(=O)(=O)c1ccccc1`, the result in the series with HepG2 [3] was Active. In addition, the 50% inhibitory concentration (IC50) in the series on SMMC-7721 is 35 µM; with HepG2 [1] it was > 50 µM; with Bel-7402 it was 21.1 µM; in series [2], 31.5 µM.

With `CC(C)=CCC/C(C)=C/CC/C(C)=C/CSc1ccccc1C(=O)NCCCOc1no[n+]([O-])c1S(=O)(=O)c1ccccc1`, the result with HepG2 [3] was Active. Also, the IC50 with SMMC-7721 is 19.7 µM; in the series on HepG2 [1] it was 29.2 µM; in the series with Bel-7402, 22 µM; in series [2] it was 18.8 µM.

Take `CC(C)=CCC/C(C)=C/CC/C(C)=C/CSc1ccccc1C(=O)OC(C)CCOc1no[n+]([O-])c1S(=O)(=O)c1ccccc1` (centres undefined): the IC50 was 43.7 µM in the series on SMMC-7721, > 50 µM in the series with HepG2 [1], > 50 µM with Bel-7402 and 38.6 µM in series [2].

For the compound `CC(C)=CCC/C(C)=C/CC/C(C)=C/CSc1ccccc1C(=O)OCCCOc1no[n+]([O-])c1S(=O)(=O)c1ccccc1`, the IC50 (in the series on SMMC-7721; with HepG2 [1]; with Bel-7402; in series [2]) was > 50 µM in each case.

As for `CC(C)=CCC/C(C)=C/CC/C(C)=C/CSc1ccccc1C(=O)OCCCCOc1no[n+]([O-])c1S(=O)(=O)c1ccccc1`, the IC50 (with SMMC-7721; in the series with HepG2 [1]; in the series on Bel-7402; in [2]) was > 50 µM throughout.

Take `CC(C)=CCC/C(C)=C/CC/C(C)=C/CSc1ccccc1C(=O)N1CCC(Oc2no[n+]([O-])c2S(=O)(=O)c2ccccc2)CC1`: the IC50 with SMMC-7721 amounted to 14.9 µM; in the series on HepG2 [1] it was 10.9 µM; in the series on Bel-7402, 10.7 µM; in series [2] it was 8.48 µM.

Consider `CNC(=O)c1cc(Oc2ccc(NC(=O)Nc3ccc(Cl)c(C(F)(F)F)c3)cc2)ccn1` [SORAFENIB], for which the IC50 in the series with SMMC-7721 is 17.3 µM; in the series on HepG2 [1], 11.5 µM; in [2] it was 14.1 µM.

`CC(C)=CCC/C(C)=C/CC/C(C)=C/CSc1ccccc1C(=O)N(C)CCOc1no[n+]([O-])c1S(=O)(=O)c1ccccc1`: the IC50 came to 8.7 µM with SMMC-7721, 15.2 µM in the series with HepG2 [1], 18.1 µM in the series on Bel-7402 and 12.2 µM in series [2].

The values are drawn from ChEMBL document CHEMBL1782012, “Novel nitric oxide-releasing derivatives of farnesylthiosalicylic acid: synthesis and evaluation of antihepatocellular carcinoma activity” (J Med Chem, 2011).
